What was measured:
[1] = AUC (0 to infinity) in healthy human at 8 mg/kg, iv administered as 30 mins infusion every 24 hrs measured on day 7; format: ADME, organism-based; set-up: dose 8 mg/kg, route intravenous, time infinity; details: plasma
[2] = Renal clearance in morbidly obese adult human at 4 mg/kg, iv administered as single dose 30 mins infusion; format: ADME, organism-based, Kidney; set-up: dose 4 mg/kg, route intravenous; details: in vivo, read-out: CL_renal (converted)
[3] = Half life in healthy human subjects at 10 mg/kg, iv administered as 30 mins infusion every 24 hrs measured on day 14; format: ADME, organism-based; set-up: dose 10 mg/kg, route intravenous; details: in vivo
[4] = Cmax in healthy human at 6 mg/kg, iv administered as 30 mins infusion every 24 hrs measured on day 7; format: ADME, organism-based; set-up: dose 6 mg/kg, route intravenous; details: in vivo
[5] = Renal clearance in nonobese adult human at 4 mg/kg, iv administered as single dose 30 mins infusion; format: ADME, organism-based, Kidney; set-up: dose 4 mg/kg, route intravenous; details: in vivo, read-out: CL_renal (converted)
[6] = Apparent volume of distribution during terminal phase in healthy human at 8 mg/kg, iv administered as 30 mins infusion every 24 hrs measured on day 14; format: ADME, organism-based; set-up: dose 8 mg/kg, route intravenous; details: in vivo
[7] = Apparent volume of distribution during terminal phase in healthy human subjects at 12 mg/kg, iv administered as 30 mins infusion every 24 hrs measured on day 4; format: ADME, organism-based; set-up: dose 12 mg/kg, route intravenous; details: in vivo
[8] = Clearance in healthy human at 6 mg/kg, iv administered as 30 mins infusion every 24 hrs measured on day 7; format: ADME, organism-based; set-up: dose 6 mg/kg, route intravenous; details: in vivo
[9] = Clearance in healthy human at 4 mg/kg, iv administered as 30 mins infusion every 24 hrs measured on day 7; format: ADME, organism-based; set-up: dose 4 mg/kg, route intravenous; details: in vivo
Homo sapiens [10] = assay: Apparent volume of distribution in healthy human at 4 mg/kg, iv administered as single dose 30 mins infusion; format: ADME, organism-based; set-up: dose 4 mg/kg, route intravenous; details: in vivo, 0.5 h
[11] = Unbound fraction in healthy human plasma at 4 mg/kg, iv administered as 30 mins infusion every 24 hrs measured on day 1; format: ADME, organism-based; set-up: dose 4 mg/kg, route intravenous
[12] = AUC (0 to infinity) in healthy human subjects at 8 mg/kg, iv administered as 30 mins infusion every 24 hrs measured on day 1; format: ADME, organism-based; set-up: time infinity, dose 8 mg/kg, route intravenous; details: plasma
[13] = Mean residence time in adult human subjects at 6 mg/kg, iv administered as single dose 30 mins infusion; format: ADME, organism-based; set-up: dose 6 mg/kg, route intravenous; details: in vivo
[14] = Volume of distribution at steady state in morbidly obese adult human at 4 mg/kg, iv administered as single dose 30 mins infusion; format: ADME, organism-based; set-up: dose 4 mg/kg, route intravenous; details: in vivo, read-out: Vdss
[15] = AUC ( 0 to infinity) in cancer patient with neutropenic fever at 6 mg/kg, iv administered as 30 mins infusion every 24 hrs; format: ADME, organism-based; set-up: time infinity, dose 6 mg/kg, route intravenous; details: human, plasma
Outline: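 Adult oncology patients with neutropenic fever (n = 29) received 6 mg/kg by total body weight as a 30-min IV infusion. Plasma was sampled predose, at end of infusion, and at 0.5, 1, 2, 4, 8, 12 and 24 h. Total drug was measured by validated HPLC (linear 1–100 μg/ml). Noncompartmental analysis: AUC0-24 by linear trapezoidal rule, plus last concentration/λz. Mean ± SD.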

[16] = Cmax in healthy human subjects at 12 mg/kg, iv administered as 30 mins infusion every 24 hrs measured on day 1; format: ADME, organism-based; set-up: dose 12 mg/kg, route intravenous; details: in vivo
[17] = AUC (0 to infinity) in nonobese human at 4 mg/kg, iv administered as single dose 30 mins infusion; format: ADME, organism-based; set-up: time infinity, dose 4 mg/kg, route intravenous; details: plasma
[18] = Cmax in healthy human at 8 mg/kg, iv administered as 30 mins infusion every 24 hrs measured on day 7; format: ADME, organism-based; set-up: dose 8 mg/kg, route intravenous; details: in vivo
[19] = Drug excretion in morbidly obese adult human urine assessed as unchanged drug at 4 mg/kg, iv administered as single dose 30 mins infusion; format: ADME, organism-based; set-up: dose 4 mg/kg, route intravenous; details: read-out: Drug uptake
[20] = Cmax in healthy human at 8 mg/kg, iv administered as 30 mins infusion every 24 hrs measured on day 14; format: ADME, organism-based; set-up: dose 8 mg/kg, route intravenous; details: in vivo
[21] = Drug excretion in healthy human urine assessed as unchanged drug at 4 mg/kg, iv administered as single dose 30 mins infusion; format: ADME, organism-based; set-up: dose 4 mg/kg, route intravenous; details: read-out: Drug uptake
[22] = Clearance in healthy human subjects at 12 mg/kg, iv administered as 30 mins infusion every 24 hrs measured on day 4; format: ADME, organism-based; set-up: dose 12 mg/kg, route intravenous; details: in vivo
[23] = Plasma protein binding in human after 2 hrs; format: ADME, cell-free; details: read-out: PPB (converted)
Outline: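 Neutropenic-fever oncology patients received 6 mg/kg IV daptomycin; serum was drawn 0.5, 2 and 8 h after the end of infusion. Free drug was obtained by ultrafiltration (30,000-MW cutoff) and quantified by HPLC against a saline-matrix curve of 0.25–100 μg/ml, with total plasma drug also measured. Percent bound was (total − free)/total × 100; results are given as mean ± SD.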

[24] = Unbound fraction in healthy human plasma at 8 mg/kg, iv administered as 30 mins infusion every 24 hrs measured on day 14; format: ADME, organism-based; set-up: dose 8 mg/kg, route intravenous
[25] = Plasma concentration in young healthy human at 4 mg/kg, iv administered as single dose 30 mins infusion measured after 24 hrs; format: ADME, organism-based; set-up: dose 4 mg/kg, route intravenous
[26] = Plasma concentration in old healthy human at 4 mg/kg, iv administered as single dose 30 mins infusion measured after 24 hrs; format: ADME, organism-based; set-up: dose 4 mg/kg, route intravenous
[27] = Unbound fraction in healthy human plasma at 8 mg/kg, iv administered as 30 mins infusion every 24 hrs measured on day 7; format: ADME, organism-based; set-up: dose 8 mg/kg, route intravenous
[28] = Cmax in moderately obese adult human at 4 mg/kg, iv administered as single dose 30 mins infusion; format: ADME, organism-based; set-up: dose 4 mg/kg, route intravenous; details: in vivo
[29] = AUC (0 to infinity) in healthy human subjects at 10 mg/kg, iv administered as 30 mins infusion every 24 hrs measured on day 1; format: ADME, organism-based; set-up: time infinity, dose 10 mg/kg, route intravenous; details: plasma
[30] = AUC (0 to infinity) in healthy human at 4 mg/kg, iv administered as 30 mins infusion every 24 hrs measured on day 7; format: ADME, organism-based; set-up: time infinity, dose 4 mg/kg, route intravenous; details: plasma
[31] = Renal clearance in adult human subjects at 6 mg/kg, iv administered as single dose 30 mins infusion; format: ADME, organism-based, Kidney; set-up: dose 6 mg/kg, route intravenous; details: in vivo, read-out: CL_renal (converted)
[32] = Volume of distribution at steady state in young healthy human at 4 mg/kg, iv administered as single dose 30 mins infusion; format: ADME, organism-based; set-up: dose 4 mg/kg, route intravenous; details: in vivo, read-out: Vdss
[33] = Drug excretion in adult human subjects urine assessed as unchanged drug at 6 mg/kg, iv administered as single dose 30 mins infusion; format: ADME, organism-based; set-up: dose 6 mg/kg, route intravenous; details: read-out: Drug uptake
Homo sapiens [34] = assay: Volume of distribution in central compartment in healthy human at 4 mg/kg, iv administered as single dose 30 mins infusion; format: ADME, organism-based; set-up: dose 4 mg/kg, route intravenous; details: in vivo, 0.5 h
[35] = AUC (0 to infinity) in healthy human at 8 mg/kg, iv administered as 30 mins infusion every 24 hrs measured on day 1; format: ADME, organism-based; set-up: time infinity, dose 8 mg/kg, route intravenous; details: plasma
[36] = Half life in healthy human at 8 mg/kg, iv administered as 30 mins infusion every 24 hrs measured on day 14; format: ADME, organism-based; set-up: dose 8 mg/kg, route intravenous; details: in vivo
[37] = Cmax in healthy human at 4 mg/kg, iv administered as 30 mins infusion every 24 hrs measured on day 7; format: ADME, organism-based; set-up: dose 4 mg/kg, route intravenous; details: in vivo
[38] = Half life in adult human subjects at 6 mg/kg, iv administered as single dose 30 mins infusion; format: ADME, organism-based; set-up: dose 6 mg/kg, route intravenous; details: in vivo
[39] = Cmax in cancer patient with neutropenic fever at 6 mg/kg, iv administered as 30 mins infusion every 24 hrs; format: ADME, organism-based; set-up: dose 6 mg/kg, route intravenous; details: human, in vivo
Outline: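 First 6 mg/kg dose given over 30 min IV (q24h) to 29 neutropenic febrile adult cancer patients. Serial plasma was taken predose, at end of infusion, and at 0.5–24 h. Total concentration was measured by validated HPLC (limit of detection 1 μg/ml). Cmax is the observed peak value, reported as mean ± SD and range.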

CCCCCCCCCC(=O)N[C@@H](Cc1c[nH]c2ccccc12)C(=O)N[C@H](CC(N)=O)C(=O)N[C@@H](CC(=O)O)C(=O)N[C@@H]1C(=O)NCC(=O)N[C@@H](CCCN)C(=O)N[C@@H](CC(=O)O)C(=O)N[C@H](C)C(=O)N[C@@H](CC(=O)O)C(=O)NCC(=O)N[C@H](CO)C(=O)N[C@@H]([C@H](C)CC(=O)O)C(=O)N[C@@H](CC(=O)c2ccccc2N)C(=O)O[C@@H]1C gave an AUC(0-inf) [1] of 1130 µg·h/mL, a CL renal at 0.5 h [2] of 0.134 mL/min/kg and a half-life [3] of 7.9 h. For the same compound, the Cmax [4] was 98.6 µg/mL, the CL renal at 0.5 h [5] was 0.139 mL/min/kg and the Vd [6] was 0.095 L/kg. It also gave a Vd [7] of 0.0976 L/kg, a clearance [8] of 0.135 mL/min/kg and a clearance [9] of 0.138 mL/min/kg. It also gave a Vd (Homo sapiens [10]) of 6350 mL, a fraction unbound at 1 day [11] of 0.08 and an AUC(0-inf) [12] of 773 µg·h/mL. The MRT [13] was 12.4 h, the Vd [14] was 0.18 L/kg and the AUC(0-inf) [15] was 427 µg·h/mL. The Cmax [16] was 165 µg/mL, the AUC(0-inf) [17] was 419 µg·h/mL and the Cmax [18] was 133 µg/mL. The dose excreted at 0.5 h [19] was 42.7%, the Cmax [20] was 130 µg/mL and the dose excreted at 0.5 h [21] was 59.7%. The clearance [22] was 0.15 mL/min/kg, the fraction unbound at 2 h [23] was 0.063 and the fraction unbound at 14 day [24] was 0.09. The concentration at 24 h [25] was < 3.3 µg/mL, the concentration at 24 h [26] was 6.38 µg/mL and the fraction unbound at 7 day [27] was 0.09. It also gave a Cmax [28] of 57.8 µg/mL, an AUC(0-inf) [29] of 1010 µg·h/mL and an AUC(0-inf) [30] of 494 µg·h/mL. For the same compound, the CL renal at 0.5 h [31] was 0.0453 mL/min/kg, the Vd [32] was 0.14 L/kg and the dose excreted at 0.5 h [33] was 39.8%. The Vd (Homo sapiens [34]) was 3420 mL, the AUC(0-inf) [35] was 1130 µg·h/mL and the half-life [36] was 8.9 h. The Cmax [37] was 57.8 µg/mL, the half-life [38] was 9.44 h and the Cmax [39] was 48.9 µg/mL.

Source: ChEMBL document CHEMBL1649119, “Daptomycin pharmacokinetics in adult oncology patients with neutropenic fever” (Antimicrob Agents Chemother, 2009)
